Assay: Safety and tolerability
Format: in vivo, human
Outline: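 Patients (enrolled January 2015–February 2016) received oral test compound in four cohorts: 160, 320 or 480 mg QD, or 300 mg BID. Dosing continued until progression, unacceptable AEs or consent withdrawal. AEs were graded by CTCAE v4.0, alongside laboratory tests, vital signs and ECGs. The safety population was all patients receiving ≥1 dose.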

With `CC#CC(=O)N1CC[C@@H](n2c(=O)n(-c3ccc(Oc4ccccc4)cc3)c3c(N)ncnc32)C1` [tirabrutinib] the “All AEs, Any grade” value (160 mg QD N = 3) was 3 (100.0) n (%), the “All AEs, Grade ≥3” value (160 mg QD N = 3) was 1 (33.3) n (%) and the “Anemia, Any grade” value (160 mg QD N = 3) was 0 n (%). The “Anemia, Grade ≥3” value (160 mg QD N = 3) was 0 n (%), the “Arthralgia, Any grade” value (160 mg QD N = 3) was 1 (33.3) n (%) and the “Arthralgia, Grade ≥3” value (160 mg QD N = 3) was 0 n (%). The “Aspartate aminotransferase increased, Any grade” value (160 mg QD N = 3) was 0 n (%), the “Aspartate aminotransferase increased, Grade ≥3” value (160 mg QD N = 3) was 0 n (%) and the “Constipation, Any grade” value (160 mg QD N = 3) was 0 n (%). For the same compound, the “Constipation, Grade ≥3” value (160 mg QD N = 3) was 0 n (%), the “Cystitis, Any grade” value (160 mg QD N = 3) was 0 n (%) and the “Cystitis, Grade ≥3” value (160 mg QD N = 3) was 0 n (%). The “Diarrhea, Any grade” value (160 mg QD N = 3) was 0 n (%), the “Diarrhea, Grade ≥3” value (160 mg QD N = 3) was 0 n (%) and the “Dysgeusia, Any grade” value (160 mg QD N = 3) was 0 n (%). For the same compound, the “Dysgeusia, Grade ≥3” value (160 mg QD N = 3) was 0 n (%), the “Gamma‐glutamyltransferase increased, Any grade” value (160 mg QD N = 3) was 0 n (%) and the “Gamma‐glutamyltransferase increased, Grade ≥3” value (160 mg QD N = 3) was 0 n (%). The “Headache, Any grade” value (160 mg QD N = 3) was 1 (33.3) n (%), the “Headache, Grade ≥3” value (160 mg QD N = 3) was 0 n (%) and the “Hypokalemia, Any grade” value (160 mg QD N = 3) was 0 n (%). The “Hypokalemia, Grade ≥3” value (160 mg QD N = 3) was 0 n (%), the “Hypophosphatemia, Any grade” value (160 mg QD N = 3) was 0 n (%) and the “Hypophosphatemia, Grade ≥3” value (160 mg QD N = 3) was 0 n (%). The “Insomnia, Any grade” value (160 mg QD N = 3) was 0 n (%), the “Insomnia, Grade ≥3” value (160 mg QD N = 3) was 0 n (%) and the “Leukopenia, Any grade” value (160 mg QD N = 3) was 0 n (%). The “Leukopenia, Grade ≥3” value (160 mg QD N = 3) was 0 n (%), the “Lymphopenia, Any grade” value (160 mg QD N = 3) was 0 n (%) and the “Lymphopenia, Grade ≥3” value (160 mg QD N = 3) was 0 n (%). The “Malaise, Any grade” value (160 mg QD N = 3) was 2 (66.7) n (%), the “Malaise, Grade ≥3” value (160 mg QD N = 3) was 0 n (%) and the “Myalgia, Any grade” value (160 mg QD N = 3) was 2 (66.7) n (%). The “Myalgia, Grade ≥3” value (160 mg QD N = 3) was 0 n (%), the “Nasopharyngitis, Any grade” value (160 mg QD N = 3) was 1 (33.3) n (%) and the “Nasopharyngitis, Grade ≥3” value (160 mg QD N = 3) was 0 n (%). For the same compound, the “Nausea, Any grade” value (160 mg QD N = 3) was 0 n (%), the “Nausea, Grade ≥3” value (160 mg QD N = 3) was 0 n (%) and the “Neutropenia, Any grade” value (160 mg QD N = 3) was 1 (33.3) n (%). For the same compound, the “Neutropenia, Grade ≥3” value (160 mg QD N = 3) was 1 (33.3) n (%), the “Pharyngitis, Any grade” value (160 mg QD N = 3) was 1 (33.3) n (%) and the “Pharyngitis, Grade ≥3” value (160 mg QD N = 3) was 0 n (%). The “Pyrexia, Any grade” value (160 mg QD N = 3) was 0 n (%), the “Pyrexia, Grade ≥3” value (160 mg QD N = 3) was 0 n (%) and the “Rash, Any grade” value (160 mg QD N = 3) was 1 (33.3) n (%). For the same compound, the “Rash, Grade ≥3” value (160 mg QD N = 3) was 0 n (%), the “Thrombocytopenia, Any grade” value (160 mg QD N = 3) was 0 n (%) and the “Thrombocytopenia, Grade ≥3” value (160 mg QD N = 3) was 0 n (%). For the same compound, the “Upper respiratory tract inflammation, Any grade” value (160 mg QD N = 3) was 1 (33.3) n (%), the “Upper respiratory tract inflammation, Grade ≥3” value (160 mg QD N = 3) was 0 n (%) and the “Vomiting, Any grade” value (160 mg QD N = 3) was 0 n (%). The “Vomiting, Grade ≥3” value (160 mg QD N = 3) was 0 n (%), the “All AEs, Any grade” value (300 mg BID N = 7) was 7 (100.0) n (%) and the “All AEs, Grade ≥3” value (300 mg BID N = 7) was 3 (42.9) n (%). For the same compound, the “Anemia, Any grade” value (300 mg BID N = 7) was 1 (14.3) n (%), the “Anemia, Grade ≥3” value (300 mg BID N = 7) was 1 (14.3) n (%) and the “Arthralgia, Any grade” value (300 mg BID N = 7) was 1 (14.3) n (%). For the same compound, the “Arthralgia, Grade ≥3” value (300 mg BID N = 7) was 0 n (%), the “Aspartate aminotransferase increased, Any grade” value (300 mg BID N = 7) was 1 (14.3) n (%) and the “Aspartate aminotransferase increased, Grade ≥3” value (300 mg BID N = 7) was 0 n (%). The “Constipation, Any grade” value (300 mg BID N = 7) was 1 (14.3) n (%), the “Constipation, Grade ≥3” value (300 mg BID N = 7) was 0 n (%) and the “Cystitis, Any grade” value (300 mg BID N = 7) was 1 (14.3) n (%). The “Cystitis, Grade ≥3” value (300 mg BID N = 7) was 0 n (%), the “Diarrhea, Any grade” value (300 mg BID N = 7) was 2 (28.6) n (%) and the “Diarrhea, Grade ≥3” value (300 mg BID N = 7) was 0 n (%). For the same compound, the “Dysgeusia, Any grade” value (300 mg BID N = 7) was 1 (14.3) n (%) and the “Dysgeusia, Grade ≥3” value (300 mg BID N = 7) was 0 n (%).
